According to ChEMBL document CHEMBL4725317 (Bioorg Med Chem Lett, 2020):
Each block holds one molecule with its values, some of them ahead of it. Active and inactive are the calls of the source. No cut-off for these calls is given here.

Experiments:
[1] = Stability of compound in human liver microsomes assessed as parent compound remaining at 1 uM measured at 10 mins in presence of NADPH; type: ADME, Microsome; settings: liver microsomes, read-out: Stabilty
Method in brief: (§1)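 Test compound at 1 μM with human, mouse or rat liver microsomes (0.5 mg/ml protein) plus NADPH cofactor; final solvents 0.01% DMSO, 0.05% acetonitrile; percent parent remaining at 10 min. Verapamil, cerivastatin and warfarin as positive controls. SD given when multiple batches were tested.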

[2] = Stability of compound in rat liver microsomes assessed as parent compound remaining at 1 uM measured at 10 mins in presence of NADPH; type: ADME, Microsome; settings: for remaining at 10 min, 1 µM: liver microsomes, read-out: Stabilty; method in brief: as §1
[3] = Stability of compound in mouse liver microsomes assessed as parent compound remaining at 1 uM measured at 10 mins in presence of NADPH; type: ADME, Microsome; settings: read-out: Stabilty; method in brief: as §1
[4] = Volume of distribution at steady state in C57BL mouse at 5 mg/kg, iv or 20 mg/kg, po; type: ADME, organism-based; settings: in vivo, read-out: Vdss
Method in brief: (§2)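 Male C57 black mice given 5 mg/kg IV in 20% HPbCD or 20 mg/kg PO in 0.5% Methocel; plasma pharmacokinetic parameters derived from these dosings.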

Mus musculus [5] = test: Antihyperglycemic activity in db/db mouse assessed as decrease in blood glucose level at 10 mg/kg, po administered as single dose measured up to 24 hrs; type: functional, organism-based; settings: time hrs <=24
Method in brief: (§3)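 Male db/db mice given a single oral 10 mg/kg dose or vehicle; fed blood glucose followed up to 24 h and 24-h urinary glucose excretion collected. Mean ± SE versus vehicle controls.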

[6] = Tmax in Sprague-Dawley rat at 2 mg/kg, iv or 10 mg/kg, po; type: ADME, organism-based; settings: in vivo
Method in brief: (§4)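 Male Sprague Dawley rats dosed 2 mg/kg IV (vehicle 20% HPbCD) or 10 mg/kg PO (vehicle 0.5% Methocel); pharmacokinetic parameters derived from plasma exposure.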

[7] = Cmax in C57BL mouse at 5 mg/kg, iv or 20 mg/kg, po; type: ADME, organism-based; design: dose 20 mg/kg; settings: in vivo; method in brief: as §2
[8] = Clearance in C57BL mouse at 5 mg/kg, iv or 20 mg/kg, po; type: ADME, organism-based; settings: in vivo; method in brief: as §2
Mus musculus [9] = test: Antihyperglycemic activity in db/db mouse assessed as increase in urinary glucose excretion at 10 mg/kg, po administered as single dose measured up to 24 hrs; type: functional, organism-based; settings: time hrs <=24; method in brief: as §3
[10] = Half life in Sprague-Dawley rat at 2 mg/kg, iv; type: ADME, organism-based; settings: in vivo; method in brief: as §4
[11] = AUC (0 to infinity) in Sprague-Dawley rat at 2 mg/kg, iv or 10 mg/kg, po; type: ADME, organism-based; design: dose 10 mg/kg; settings: in vivo; method in brief: as §4
[12] = In vivo inhibition of SGLT1/2 in overnight fasted Sprague-Dawley rat assessed as amount of urinary glucose excretion assessed per 4 hrs at 10 mg/kg, po; type: functional
Method in brief: (§5)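 Overnight-fasted SD rats dosed orally at 1 or 10 mg/kg in 0.5% Methocel (vehicle controls) 60 min before oral glucose challenge. […] N=8 per group; mean ± SEM; one-way ANOVA-Dunnett.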

Rattus norvegicus [13] = test: Hypoglycemic activity in overnight fasted Sprague-Dawley rat assessed as percent reduction in blood glucose AUC at 1 mg/kg, po measured after 4 hrs post glucose challenge by OGTT relative to control; type: functional; design: scale not given: the % may be the effect or the level left; method in brief: as §5
[14] = Volume of distribution at steady state in Sprague-Dawley rat at 2 mg/kg, iv or 10 mg/kg, po; type: ADME, organism-based; settings: in vivo, read-out: Vdss; method in brief: as §4
[15] = Cmax in Sprague-Dawley rat at 2 mg/kg, iv or 10 mg/kg, po; type: ADME, organism-based; design: dose 10 mg/kg; settings: in vivo; method in brief: as §4
[16] = Clearance in Sprague-Dawley rat at 2 mg/kg, iv or 10 mg/kg, po; type: ADME, organism-based; settings: in vivo; method in brief: as §4
Rattus norvegicus [17] = test: Hypoglycemic activity in overnight fasted po dosed Sprague-Dawley rat assessed as reduction in blood glucose treated 60 mins prior to glucose challenge by OGTT; type: functional, organism-based; settings: dose mg/kg 1-10, time 60.0 min
[18] = Oral bioavailability in Sprague-Dawley rat at 10 mg/kg; type: ADME, organism-based; settings: in vivo; method in brief: as §4
Rattus norvegicus [19] = test: Hypoglycemic activity in overnight fasted po dosed Sprague-Dawley rat assessed as reduction in blood glucose AUC treated 60 mins prior to glucose challenge and measured up to 120 mins by OGTT; type: functional, organism-based; settings: dose mg/kg 1-10, time 60.0 min
[20] = Tmax in C57BL mouse at 5 mg/kg, iv or 20 mg/kg, po; type: ADME, organism-based; settings: in vivo; method in brief: as §2
[21] = Oral bioavailability in C57BL mouse at 20 mg/kg; type: ADME, organism-based; settings: in vivo; method in brief: as §2
[22] = AUC (0 to infinity) in C57BL mouse at 5 mg/kg, iv or 20 mg/kg, po; type: ADME, organism-based; design: dose 20 mg/kg; settings: in vivo; method in brief: as §2
[23] = In vivo inhibition of SGLT1/2 in overnight fasted Sprague-Dawley rat assessed as amount of urinary glucose excretion assessed per 4 hrs at 1 mg/kg, po; type: functional; method in brief: as §5
Rattus norvegicus [24] = test: In vivo inhibition of SGLT1/2 in overnight fasted po dosed Sprague-Dawley rat assessed as reduction in blood glucose by OGTT; type: functional, organism-based; settings: dose mg/kg 1-10
Rattus norvegicus [25] = test: Hypoglycemic activity in overnight fasted Sprague-Dawley rat assessed as percent reduction in blood glucose AUC at 10 mg/kg, po measured after 4 hrs post glucose challenge by OGTT relative to control; type: functional; design: scale not given: the % may be the effect or the level left; method in brief: as §5
[26] = Half life in C57BL mouse at 5 mg/kg, iv; type: ADME, organism-based; settings: in vivo; method in brief: as §2
[27] = target: T1, Sodium/glucose cotransporter 2 (Homo sapiens) (UniProt P31639); test: Inhibition of human SGLT2 expressed in CHO cells assessed as reduction in [14C]-methyl-alpha -D-glucopyranoside accumulation at 0.3 uM relative to control; type: cell-based
T1 sequence (whole entry): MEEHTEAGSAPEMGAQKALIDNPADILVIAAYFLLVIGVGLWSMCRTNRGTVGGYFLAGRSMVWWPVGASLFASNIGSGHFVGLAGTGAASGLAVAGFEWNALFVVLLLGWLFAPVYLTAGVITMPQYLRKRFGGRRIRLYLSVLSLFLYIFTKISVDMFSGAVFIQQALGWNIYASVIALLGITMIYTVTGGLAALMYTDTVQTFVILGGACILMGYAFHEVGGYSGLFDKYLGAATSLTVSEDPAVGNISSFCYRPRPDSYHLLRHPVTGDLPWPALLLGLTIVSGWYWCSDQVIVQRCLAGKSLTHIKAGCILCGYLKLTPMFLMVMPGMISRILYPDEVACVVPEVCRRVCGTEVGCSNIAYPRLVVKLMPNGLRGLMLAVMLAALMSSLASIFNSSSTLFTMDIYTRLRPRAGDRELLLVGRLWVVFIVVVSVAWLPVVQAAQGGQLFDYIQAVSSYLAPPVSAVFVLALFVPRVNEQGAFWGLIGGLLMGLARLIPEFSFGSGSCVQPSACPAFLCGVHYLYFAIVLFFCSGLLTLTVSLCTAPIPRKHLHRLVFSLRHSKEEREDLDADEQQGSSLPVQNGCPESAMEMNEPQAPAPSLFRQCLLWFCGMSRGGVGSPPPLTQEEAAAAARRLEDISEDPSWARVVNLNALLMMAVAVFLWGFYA
Method in brief: (§6)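 CHO cells expressing human SGLT1 or SGLT2; inhibition of [14C]methyl D-glucopyranoside (AMG) accumulation measured with test compound at 0.3 μM.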

[28] = target: T2, Sodium/glucose cotransporter 1 (Homo sapiens) (UniProt P13866); test: Inhibition of human SGLT1 expressed in CHO cells assessed as reduction in [14C]-methyl-alpha -D-glucopyranoside accumulation at 0.3 uM relative to control; type: cell-based; method in brief: as §6
T2 sequence (whole entry): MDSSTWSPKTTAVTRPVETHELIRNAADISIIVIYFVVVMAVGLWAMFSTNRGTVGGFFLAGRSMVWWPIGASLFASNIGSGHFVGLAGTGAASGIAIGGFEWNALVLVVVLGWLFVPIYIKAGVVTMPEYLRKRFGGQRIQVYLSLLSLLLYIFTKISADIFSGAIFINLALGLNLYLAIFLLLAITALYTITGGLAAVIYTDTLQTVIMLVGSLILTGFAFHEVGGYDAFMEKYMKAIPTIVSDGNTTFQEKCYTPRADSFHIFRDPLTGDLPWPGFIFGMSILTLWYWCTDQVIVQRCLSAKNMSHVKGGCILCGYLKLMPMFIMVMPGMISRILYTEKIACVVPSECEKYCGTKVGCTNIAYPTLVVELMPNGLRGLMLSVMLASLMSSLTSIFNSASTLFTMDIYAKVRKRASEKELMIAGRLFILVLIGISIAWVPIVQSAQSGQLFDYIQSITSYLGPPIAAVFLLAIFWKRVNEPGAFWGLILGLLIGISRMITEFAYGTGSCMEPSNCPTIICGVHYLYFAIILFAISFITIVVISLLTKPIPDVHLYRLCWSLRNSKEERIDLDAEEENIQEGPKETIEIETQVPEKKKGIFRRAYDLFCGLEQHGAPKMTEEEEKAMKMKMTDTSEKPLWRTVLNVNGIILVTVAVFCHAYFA

remaining at 10 min, 1 µM [1]: 100%
remaining at 10 min, 1 µM [2]: 70%
remaining at 10 min, 1 µM [3]: 91%
SMILES: COc1cc(O)c([C@@H]2O[C@H](CO)C(F)(F)[C@H](O)[C@H]2O)cc1Cc1ccc2c(c1)CCO2

Vd [4]: 0.96 L/kg
Tmax [6]: 15 min
Cmax [7]: 4680 ng/mL
clearance [8]: 19 mL/min/kg
half-life [10]: 137 min
remaining at 10 min, 1 µM [1]: 95%
AUC(0-inf) [11]: 524 ng·h/mL
Vd [14]: 3.85 L/kg
Cmax [15]: 258 ng/mL
clearance [16]: 75.6 mL/min/kg
bioavailability [18]: 22.3%
remaining at 10 min, 1 µM [2]: 57%
Tmax [20]: 60 min
bioavailability [21]: 52.1%
AUC(0-inf) [22]: 9160 ng·h/mL
remaining at 10 min, 1 µM [3]: 85%
half-life [26]: 49.8 min
SMILES: COc1cc(O)c([C@@H]2O[C@H](CO)C(F)(F)[C@H](O)[C@H]2O)cc1Cc1ccc2c(c1)CCCO2
Activity (Mus musculus [5]): Active
Activity (Mus musculus [9]): Active
Activity [12]: 0.2 g
Activity (Rattus norvegicus [13]): 38.3%
Activity (Rattus norvegicus [17]): Dose-dependent effect
Activity (Rattus norvegicus [19]): Dose-dependent effect
Activity [23]: 0.002 g
inhibition (Rattus norvegicus [24]): Dose-dependent effect
Activity (Rattus norvegicus [25]): 60.7%

remaining at 10 min, 1 µM [1]: 89%
remaining at 10 min, 1 µM [2]: 15%
remaining at 10 min, 1 µM [3]: 105%
SMILES: C[C@]1(F)[C@H](O)[C@@H](O)[C@H](c2cc(Cc3cc4ccccc4s3)c(Cl)cc2O)O[C@@H]1CO

remaining at 10 min, 1 µM [1]: 103%
remaining at 10 min, 1 µM [2]: 98%
remaining at 10 min, 1 µM [3]: 111%
SMILES: COc1cc(O)c([C@@H]2O[C@H](CO)C(F)(F)[C@H](O)[C@H]2O)cc1Cc1cc2ccccc2s1

remaining at 10 min, 1 µM [1]: 74%
remaining at 10 min, 1 µM [2]: 56%
remaining at 10 min, 1 µM [3]: 96%
SMILES: C[C@]1(F)[C@H](O)[C@@H](O)[C@H](c2cc(Cc3ccc4c(c3)OCCO4)c(Cl)cc2O)O[C@@H]1CO

remaining at 10 min, 1 µM [1]: 65%
Stabilty ([2]; microsomes, 10 min, 1 µM): 123%
remaining at 10 min, 1 µM [3]: 37%
SMILES: COc1cc(Cl)c(Cc2cc3ccccc3s2)cc1[C@@H]1O[C@H](CO)C(F)(F)[C@H](O)[C@H]1O

inhibition [27]: 67%
inhibition [28]: 31%
SMILES: COc1cc(O)c([C@@H]2O[C@H](CO)[C@@](C)(F)[C@H](O)[C@H]2O)cc1Cc1ccc2c(c1)CCCO2
